Results published in PMC10879835 (Saudi Journal of Biological Sciences, 2024).
One block for each molecule: values may come before it.

Key:
[1] = Solubility of MG in solid lipids and surfactants; type: physicochemical; details: in Labrafil M 2130 CS
Summary of the method: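 1 g of each solid lipid was held in a vial on a magnetic stirrer above its melting point. Test compound was added in increments until saturation, and the amount dissolved was recorded. Samples were filtered through a 0.45 membrane to remove undissolved solid.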

α-amylase = test: α-Amylase inhibitory assay; type: biochemical; details: at 100 µg/mL
Summary of the method: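 DNS method. Test compound at 25, 50, 100 and 200 µg/ml, or acarbose at 100 µg/ml as reference, was preincubated 30 min with α-amylase diluted in 20 mM sodium phosphate buffer pH 6.9. 1% w/w starch was then added and the mix held 15 min at 37 ± 0.5 °C. The reaction was stopped with DNS reagent and heated 5 min in boiling water, then read at 540 nm. % inhibition was calculated against a no-sample control and a no-enzyme blank.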

α-glucosidase = test: α-Glucosidase inhibitory assay; type: biochemical
Summary of the method: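 Test sample was preincubated 15 min at 37 °C with α-glucosidase solution (1 U/mL in 0.1 M potassium phosphate buffer, pH 6.8). 5 mM p-nitrophenyl-α-D-glucopyranoside solution was added, with a further 15 min incubation. The reaction was stopped with 0.2 M sodium carbonate and read at 405 nm. Acarbose was the positive control. % inhibition came from control and blank absorbances.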

Anti-oxidant DPPH assay = details: 30 mins, absorbance at 515 nm
Summary of the method: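 Lipid-nanoparticle and solution formulations of the test compound were made as 1 mg/ml stocks in methanol and diluted to 1–50 ug/ml. Ascorbic acid was the control. Each dilution was mixed 1:1 by volume with 200 μM DPPH. Absorbance at 515 nm was read after 30 min against a methanol blank. % inhibition was taken […], and IC50 came from regression of mean % inhibition on log concentration.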

MG solubility in solid lipid [1]: 77.63 ± 5.78 mg/g
SMILES: O=c1c2cc(O)c(O)cc2oc2cc(O)c([C@@H]3O[C@H](CO)[C@@H](O)[C@H](O)[C@H]3O)c(O)c12 [Mangiferin]

α-amylase inhibitory effect (α-amylase): 78.01 ± 7.45%
α-glucosidase inhibition (α-glucosidase): 63.43 ± 4.02%
SMILES: C[C@H]1O[C@H](O[C@H]2[C@H](O)[C@@H](O)[C@@H](O[C@H]3[C@H](O)[C@@H](O)C(O)O[C@@H]3CO)O[C@@H]2CO)[C@H](O)[C@@H](O)[C@@H]1N[C@H]1C=C(CO)[C@@H](O)[C@H](O)[C@H]1O (stereo partly shown) [Acarbose]

DPPH IC50 (Anti-oxidant DPPH assay): 23.33 mg/L
SMILES: O=C1O[C@H]([C@@H](O)CO)C(O)=C1O [AA, ascorbic acid]
